Reference: ChEMBL document CHEMBL3046177, “Plant growth inhibitory activity of p-hydroxyacetophenones and tremetones from Chilean endemic Baccharis species and some analogous: a comparative study” (J Agric Food Chem, 2002)
Calls of active or inactive are those of the source. The rule behind the calls is not given here.

How the values were obtained:
Trifolium pratense [1] = assay: Phytotoxicity against Trifolium pratense (red clover) assessed as inhibition of seed respiration during germination after 24 hr; format: functional, organism-based
Method in brief: (§1)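 Oxygen uptake of germinating seeds measured polarographically with a Clark-type electrode at 25 °C in a nonilluminated cell over 5 and 10 min, at several compound concentrations. Expressed as percent of control (100%). Three experiments; RI50 from Probit analysis.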

Lolium multiflorum [2] = assay: Phytotoxicity against Lolium multiflorum (Italian ryegrass) assessed as inhibition of shoot development during seeding stage after 120 hr; format: functional, organism-based; details: read-out: I50
Method in brief: (§2)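 Petri-dish seedling assay on filter paper wetted with test solution (MeOH < 1%), 28 °C in the dark. Coleoptile/hypocotyl and root lengths of all germinated seeds measured after 120 h, then plants dried to constant weight at 40 °C. Three replicates; 50% inhibitory concentrations by Probit analysis of percent inhibition versus concentration.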

Lolium multiflorum [3] = assay: Phytotoxicity against Lolium multiflorum (Italian ryegrass) assessed as inhibition of root development during seeding stage after 120 hr; format: functional, organism-based; details: read-out: I50; method in brief: as §2
Lactuca sativa [4] = assay: Phytotoxicity against Lactuca sativa (lettuce) assessed as inhibition of seed germination after 48 hr; format: functional
Method in brief: (§3)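 Seeds of uniform size on Whatman No.1 filter paper in 85 mm Petri dishes, wetted with 8 or 10 mL deionized water or test solution (MeOH < 1%); controls got matching water/methanol. Sealed, incubated at 28 °C in the dark, scored at 48 h intervals; germination = 1 mm radicle extrusion. Three replicates.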

Physalis ixocarpa [5] = assay: Phytotoxicity against Physalis ixocarpa assessed as inhibition of seed respiration during germination after 24 hr; format: functional, organism-based; method in brief: as §1
Lolium multiflorum [6] = assay: Phytotoxicity against Lolium multiflorum (Italian ryegrass) assessed as inhibition of seed germination after 48 hr; format: functional; method in brief: as §3
Lolium multiflorum [7] = assay: Phytotoxicity against Lolium multiflorum (Italian ryegrass) assessed as inhibition of seed respiration during germination after 24 hr; format: functional, organism-based; method in brief: as §1
Physalis ixocarpa [8] = assay: Phytotoxicity against Physalis ixocarpa assessed as inhibition of seed germination after 48 hr; format: functional; method in brief: as §3
Physalis ixocarpa [9] = assay: Phytotoxicity against Physalis ixocarpa assessed as inhibition of shoot development during seeding stage after 120 hr; format: functional, organism-based; details: for IC50: read-out: I50; method in brief: as §2
Trifolium pratense [10] = assay: Phytotoxicity against Trifolium pratense (red clover) assessed as inhibition of root development during seeding stage after 120 hr; format: functional, organism-based; details: read-out: I50; method in brief: as §2
Trifolium pratense [11] = assay: Phytotoxicity against Trifolium pratense (red clover) assessed as inhibition of seed germination after 48 hr; format: functional; method in brief: as §3
Lactuca sativa [12] = assay: Phytotoxicity against Lactuca sativa (lettuce) assessed as inhibition of shoot development during seeding stage after 120 hr; format: functional, organism-based; details: read-out: I50; method in brief: as §2
Lactuca sativa [13] = assay: Phytotoxicity against Lactuca sativa (lettuce) assessed as inhibition of seed respiration during germination after 24 hr; format: functional, organism-based; method in brief: as §1
Trifolium pratense [14] = assay: Phytotoxicity against Trifolium pratense (red clover) assessed as inhibition of shoot development during seeding stage after 120 hr; format: functional, organism-based; details: read-out: I50; method in brief: as §2
Physalis ixocarpa [15] = assay: Phytotoxicity against Physalis ixocarpa assessed as inhibition of root development during seeding stage after 120 hr; format: functional, organism-based; details: for IC50: read-out: I50; method in brief: as §2
Lactuca sativa [16] = assay: Phytotoxicity against Lactuca sativa (lettuce) assessed as inhibition of root development during seeding stage after 120 hr; format: functional, organism-based; details: read-out: I50; method in brief: as §2
Lactuca sativa [17] = assay: Phytotoxicity against Lactuca sativa (lettuce) assessed as inhibition of seed respiration during germination after 72 hr; format: functional, organism-based; details: read-out: I50; method in brief: as §1
[18] = tested on: Radical scavenging activity; assay: Antioxidant activity assessed as DPPH free radical scavenging activity after 30 min by TLC autographic assay; format: functional; details: in the assay text read “spectrophotometric assay” for “TLC autographic assay”; read-out: I50
Lolium multiflorum [19] = assay: Phytotoxicity against Lolium multiflorum (Italian ryegrass) assessed as inhibition of seed respiration during germination after 72 hr; format: functional, organism-based; details: read-out: I50; method in brief: as §1
Spinacia oleracea [20] = assay: Inhibition of ATP synthesis in Spinacia oleracea (spinach) chloroplasts; format: functional
Method in brief: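 Spinach thylakoids in 100 mM sorbitol, 5 mM MgCl2, 10 mM KCl, 1 mM Na+-tricine, pH 8, with 50 µM methyl viologen as Hill-reaction electron acceptor. Illuminated at 20 °C through 1% CuSO4 filter. ATP synthesis measured titrimetrically.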

Spinacia oleracea [21] = assay: Inhibition of H+ uptake in Spinacia oleracea (spinach) chloroplasts; format: functional; details: for IC50: read-out: I50
Method in brief: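 Spinach thylakoids (from isolated chloroplasts, in sorbitol/tricine/MgCl2/NaCl buffer, pH 7.8) in 100 mM sorbitol, 5 mM MgCl2, 10 mM KCl, 1 mM Na+-tricine, pH 8, with 50 µM methyl viologen. Illuminated at 20 °C through 1% CuSO4 filter. H+ uptake recorded as pH rise from 8.0 to 8.1 with combination microelectrode on expanded scale.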

Physalis ixocarpa [22] = assay: Phytotoxicity against Physalis ixocarpa assessed as inhibition of seed respiration during germination after 72 hr; format: functional, organism-based; details: read-out: I50; method in brief: as §1
Trifolium pratense [23] = assay: Phytotoxicity against Trifolium pratense (red clover) assessed as inhibition of seed respiration during germination after 72 hr; format: functional, organism-based; details: read-out: I50; method in brief: as §1
[24] = Antioxidant activity assessed as inhibition of bleaching of water soluble crocin measured every 5 min by spectrophotometric analysis; format: functional
Method in brief: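 Aqueous mixture of 10 µM crocin, 1 mM t-BuOOH and 0.5 M t-BuOH with serial dilutions of test compound, placed under UV254 light; crocin bleaching (absorbance decrease) and fluorescence emission at 440 and 470 nm followed every 5 min. Three experiments, mean ± SEM.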

Phaseolus vulgaris = assay: Inhibition of mitochondrial respiration in Phaseolus vulgaris root mitochondria assessed as reduction of oxygen uptake; format: functional; details: read-out: I50
Method in brief: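 Mitochondria from roots of 72 h dark-grown (28 °C) bean seedlings, Percoll-gradient purified, 0.3-0.5 mg protein (Bradford) per run; integrity checked with HCN. Compounds in 0.5% methanol added after a constant state 3 rate with […] was reached. O2 uptake by Clark electrode; control is mitochondria with 0.5% MeOH. Three experiments; I50 by Probit.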

Lolium multiflorum [25] = assay: Phytotoxicity against Lolium multiflorum (Italian ryegrass) assessed as inhibition of seed germination at 500 uM after 48 hr; format: functional; method in brief: as §3
[26] = tested on: Lolium multiflorum (ryegrass); assay: Phytotoxicity against Lolium multiflorum (ryegrass) assessed as inhibition of seed germination at 500 uM after 48 hr

Row | Structure (SMILES) | I50 (Trifolium pratense [1]) | IC50 (Lolium multiflorum [2]) [µM] | IC50 (Lolium multiflorum [3]) [µM] | GI50 (Lactuca sativa [4]) [µM] | I50 (Physalis ixocarpa [5]) | GI50 (Lolium multiflorum [6]) [µM] | I50 (Lolium multiflorum [7]) | GI50 (Physalis ixocarpa [8]) | IC50 (Physalis ixocarpa [9]) [µM] | IC50 (Trifolium pratense [10]) [µM] | GI50 (Trifolium pratense [11]) [µM] | IC50 (Lactuca sativa [12]) [µM] | I50 (Lactuca sativa [13]) | IC50 (Trifolium pratense [14]) [µM] | IC50 (Physalis ixocarpa [15]) [µM] | IC50 (Lactuca sativa [16]) [µM] | IC50 (Lactuca sativa [17]) [µM] | inhibition (Spinacia oleracea [20]) | inhibition (Spinacia oleracea [21]) | IC50 (Spinacia oleracea [21]) [µM] | further results
1 | CC(=O)c1ccc2c(c1)C[C@H](C(C)C)O2 [10,11-DIHYDRO TREMETONE] | inactive | 29.3 | 31.9 | 25.9 | inactive | 31.5 | inactive | 24.7 µM | 20.1 | 28.6 | 27.9 | 17.3 | inactive | 23.2 | 19.1 | 17.4 |  |  |  |  | 
2 | CC(=O)c1ccc2c(c1)CC(C1(C)CO1)O2 (configuration not stated) [10,11-EPOXY TREMETONE] |  | 65.9 | 72.6 | 36.1 |  | 65.6 |  | 19.2 µM | 5.8 | 16.2 | 22.3 | 33 |  | 14.3 | 15.7 | 33.8 | 58 | Dose-dependent effect | Dose-dependent effect | 40.7 | IC50 [18]: 62.6 µM; IC50 (Lolium multiflorum [19]): 67.9 µM; IC50 (Physalis ixocarpa [22]): 57.5 µM; IC50 (Trifolium pratense [23]): 49.1 µM; inhibition [24]: Active; IC50 (Phaseolus vulgaris): 109 µM
3 | CC(=O)c1ccccc1 [ACETOPHENONE] | inactive | 126 | 128 | 47 | inactive | 128 | inactive | inactive |  | 134 | 137 | 49.5 | inactive | 137 |  | 45.7 |  |  |  |  | I50 (Physalis ixocarpa [9]): inactive; inhibition at 500 µM (Lolium multiflorum [25]): 30%; inhibition at 500 µM [26]: 30%; I50 (Physalis ixocarpa [15]): inactive
4 | COc1ccc(C(C)=O)cc1 [P-METHOXY-ACETOPHENONE] |  | 17.9 | 18.9 | 51.2 |  | 18.1 |  | 23.5 µM | 20.1 | 126 | 126 | 49.5 |  | 120 | 20.5 | 44.3 | 55.9 | Dose-dependent effect | Dose-dependent effect | 65.7 | IC50 (Lolium multiflorum [19]): 40 µM; IC50 (Physalis ixocarpa [22]): 54.6 µM; IC50 (Trifolium pratense [23]): 57.6 µM; IC50 (Phaseolus vulgaris): 152 µM
5 | O=C1C(O)=C(O)C(=O)C(O)=C1O [TETROQUINONE] |  |  |  |  |  |  |  |  |  |  |  |  |  |  |  |  |  |  |  |  | IC50 [18]: 9.37 µM
6 | C=C(C)[C@H]1Cc2cc(C(C)=O)ccc2O1 [TREMETONE] | inactive | 35 | 36.1 | 45 | inactive | 37.5 | inactive | 31.8 µM | 7.7 | 34.9 | 35.5 | 45 | inactive | 35.5 | 18.6 | 44.2 |  | Dose-dependent effect | Dose-dependent effect | 70.7 | inhibition [24]: Active
